Test results from ChEMBL document CHEMBL5058577, “EUbOPEN Chemogenomics Library 2 (Multiplex)” (2022).

Test system: U2OS
Assay: Multiplex assay against U2OS
Format: toxicity, cell-based
Conditions: human
In short: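 With compound added, live cells were imaged on a CQ1 microscope at 37°C and 5% CO2; staining with Hoechst33342, BioTracker Green Microtubule Cytoskeleton Dye, MitoTracker Red and Annexin V Alexa Fluor 680 had been done at seeding. The CellPathfinder machine-learning gating scheme split cells into Hoechst high-intensity objects or normal cells, normal cells into healthy, pyknosed or fragmented nuclei, and pyknosed cells into mitotic or apoptotic. The tubulin, mitochondrial-mass and membrane-permeability phenotypes are per cents of healthy-nucleus cells.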

[1] = 12 h, 1 µM, compound concentration 1 uM, replicate 1
[2] = 12 h, 1 µM, compound concentration 1 uM, replicate 2
[3] = 12 h, 10 µM, compound concentration 10 uM, replicate 1
[4] = 12 h, 10 µM, compound concentration 10 uM, replicate 2
[5] = 24 h, 1 µM, compound concentration 1 uM, replicate 1
[6] = 24 h, 1 µM, compound concentration 1 uM, replicate 2
[7] = 24 h, 10 µM, compound concentration 10 uM, replicate 1
[8] = 24 h, 10 µM, compound concentration 10 uM, replicate 2
[9] = 48 h, 1 µM, compound concentration 1 uM, replicate 1
[10] = 48 h, 1 µM, compound concentration 1 uM, replicate 2
[11] = 48 h, 10 µM, compound concentration 10 uM, replicate 1
[12] = 48 h, 10 µM, compound concentration 10 uM, replicate 2

SMILES: C[C@@H]1C[C@H]2[C@@H]3CCC4=CC(=O)C=C[C@]4(C)[C@@]3(F)[C@@H](O)C[C@]2(C)[C@@]1(O)C(=O)CO [DEXAMETHASONE]
- Population Apoptotic (%) [1]: 77%
- Population Fragmented Nuclei (%) [1]: 21%
- Population Healthy Nuclei (%) [1]: 70%
- Population Hoechst High Intensity Objects (%) [1]: 2%
- Population Membrane Permeable-Phenotype (%) [1]: 2%
- Population Mitochondria Different-Phenotype (%) [1]: 0%
- Population Mitotic Cells (%) [1]: 22%
- Population Normal (%) [1]: 97%
- Population Pyknosed Nuclei (%) [1]: 7%
- Population Tubulin-Different-Phenotype (%) [1]: 1%
- Total Cell Count [1]: 238
- Population Apoptotic (%) [2]: 80%
- Population Fragmented Nuclei (%) [2]: 20%
- Population Healthy Nuclei (%) [2]: 75%
- Population Hoechst High Intensity Objects (%) [2]: 0%
- Population Membrane Permeable-Phenotype (%) [2]: 4%
- Population Mitochondria Different-Phenotype (%) [2]: 1%
- Population Mitotic Cells (%) [2]: 20%
- Population Normal (%) [2]: 99%
- Population Pyknosed Nuclei (%) [2]: 4%
- Population Tubulin-Different-Phenotype (%) [2]: 3%
- Total Cell Count [2]: 124
- Population Apoptotic (%) [3]: 80%
- Population Fragmented Nuclei (%) [3]: 20%
- Population Healthy Nuclei (%) [3]: 69%
- Population Hoechst High Intensity Objects (%) [3]: 2%
- Population Membrane Permeable-Phenotype (%) [3]: 6%
- Population Mitochondria Different-Phenotype (%) [3]: 1%
- Population Mitotic Cells (%) [3]: 19%
- Population Normal (%) [3]: 97%
- Population Pyknosed Nuclei (%) [3]: 9%
- Population Tubulin-Different-Phenotype (%) [3]: 2%
- Total Cell Count [3]: 319
- Population Apoptotic (%) [4]: 84%
- Population Fragmented Nuclei (%) [4]: 16%
- Population Healthy Nuclei (%) [4]: 76%
- Population Hoechst High Intensity Objects (%) [4]: 0%
- Population Membrane Permeable-Phenotype (%) [4]: 7%
- Population Mitochondria Different-Phenotype (%) [4]: 2%
- Population Mitotic Cells (%) [4]: 15%
- Population Normal (%) [4]: 100%
- Population Pyknosed Nuclei (%) [4]: 7%
- Population Tubulin-Different-Phenotype (%) [4]: 3%
- Population Apoptotic (%) [5]: 96%
- Population Fragmented Nuclei (%) [5]: 19%
- Population Healthy Nuclei (%) [5]: 71%
- Population Hoechst High Intensity Objects (%) [5]: 2%
- Population Membrane Permeable-Phenotype (%) [5]: 4%
- Population Mitochondria Different-Phenotype (%) [5]: 2%
- Population Mitotic Cells (%) [5]: 4%
- Population Normal (%) [5]: 97%
- Population Pyknosed Nuclei (%) [5]: 8%
- Population Tubulin-Different-Phenotype (%) [5]: 2%
- Total Cell Count [5]: 288
- Population Apoptotic (%) [6]: 90%
- Population Fragmented Nuclei (%) [6]: 18%
- Population Healthy Nuclei (%) [6]: 73%
- Population Membrane Permeable-Phenotype (%) [6]: 6%
- Population Mitochondria Different-Phenotype (%) [6]: 0%
- Population Mitotic Cells (%) [6]: 9%
- Population Pyknosed Nuclei (%) [6]: 7%
- Population Tubulin-Different-Phenotype (%) [6]: 4%
- Population Apoptotic (%) [7]: 82%
- Population Fragmented Nuclei (%) [7]: 17%
- Population Healthy Nuclei (%) [7]: 74%
- Population Hoechst High Intensity Objects (%) [7]: 1%
- Population Membrane Permeable-Phenotype (%) [7]: 6%
- Population Mitochondria Different-Phenotype (%) [7]: 0%
- Population Mitotic Cells (%) [7]: 17%
- Population Normal (%) [7]: 98%
- Population Pyknosed Nuclei (%) [7]: 7%
- Population Tubulin-Different-Phenotype (%) [7]: 2%
- Total Cell Count [7]: 378
- Population Apoptotic (%) [8]: 75%
- Population Fragmented Nuclei (%) [8]: 14%
- Population Healthy Nuclei (%) [8]: 79%
- Population Hoechst High Intensity Objects (%) [8]: 0%
- Population Mitochondria Different-Phenotype (%) [8]: 2%
- Population Mitotic Cells (%) [8]: 25%
- Population Normal (%) [8]: 99%
- Population Pyknosed Nuclei (%) [8]: 5%
- Total Cell Count [8]: 219
- Population Apoptotic (%) [9]: 84%
- Population Fragmented Nuclei (%) [9]: 20%
- Population Healthy Nuclei (%) [9]: 72%
- Population Hoechst High Intensity Objects (%) [9]: 1%
- Population Membrane Permeable-Phenotype (%) [9]: 1%
- Population Mitochondria Different-Phenotype (%) [9]: 1%
- Population Mitotic Cells (%) [9]: 16%
- Population Normal (%) [9]: 98%
- Population Pyknosed Nuclei (%) [9]: 6%
- Population Tubulin-Different-Phenotype (%) [9]: 0%
- Total Cell Count [9]: 391
- Population Apoptotic (%) [10]: 71%
- Population Fragmented Nuclei (%) [10]: 17%
- Population Healthy Nuclei (%) [10]: 74%
- Population Hoechst High Intensity Objects (%) [10]: 2%
- Population Membrane Permeable-Phenotype (%) [10]: 3%
- Population Mitochondria Different-Phenotype (%) [10]: 3%
- Population Mitotic Cells (%) [10]: 28%
- Population Normal (%) [10]: 97%
- Population Pyknosed Nuclei (%) [10]: 7%
- Population Tubulin-Different-Phenotype (%) [10]: 4%
- Total Cell Count [10]: 186
- Population Apoptotic (%) [11]: 92%
- Population Fragmented Nuclei (%) [11]: 14%
- Population Healthy Nuclei (%) [11]: 77%
- Population Hoechst High Intensity Objects (%) [11]: 2%
- Population Membrane Permeable-Phenotype (%) [11]: 4%
- Population Mitochondria Different-Phenotype (%) [11]: 1%
- Population Mitotic Cells (%) [11]: 7%
- Population Normal (%) [11]: 97%
- Population Pyknosed Nuclei (%) [11]: 8%
- Population Tubulin-Different-Phenotype (%) [11]: 1%
- Total Cell Count [11]: 497
- Population Apoptotic (%) [12]: 86%
- Population Fragmented Nuclei (%) [12]: 16%
- Population Healthy Nuclei (%) [12]: 76%
- Population Membrane Permeable-Phenotype (%) [12]: 5%
- Population Mitochondria Different-Phenotype (%) [12]: 0%
- Population Mitotic Cells (%) [12]: 13%
- Population Pyknosed Nuclei (%) [12]: 7%
- Total Cell Count [12]: 294
